Screening data as filed in PubChem BioAssay.
Rows were chosen to be rich in hits. Some 3.5% of all compounds tested hit in one or more screens of this group.
MrgX1 PAM – human MrgX1 positive allosteric modulation, primary screen; 0.63% of 310,000 active; B-score at 10 µM; Q96LB2; MrgX1-HEK293, Fluo-4 calcium flux, FDSS; hits give high values;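 active = plate-corrected calcium response at least 3 library SD above typical, normal starting fluorescence, not activating the receptor alone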;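 note: compound read alongside a low EC10 to EC30 dose of BAM8-22 agonist; peak minus trough fluorescence over baseline measured at the second addition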
Target sequence (Q96LB2 whole entry, looked up): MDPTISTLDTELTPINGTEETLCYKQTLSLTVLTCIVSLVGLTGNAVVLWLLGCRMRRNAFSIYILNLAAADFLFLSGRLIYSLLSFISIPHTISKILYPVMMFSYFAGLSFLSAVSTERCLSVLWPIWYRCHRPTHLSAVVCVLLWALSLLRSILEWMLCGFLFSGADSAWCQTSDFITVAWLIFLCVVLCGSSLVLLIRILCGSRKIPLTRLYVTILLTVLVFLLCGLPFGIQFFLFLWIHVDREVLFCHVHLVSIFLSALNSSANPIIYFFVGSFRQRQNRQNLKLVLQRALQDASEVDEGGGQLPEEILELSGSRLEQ
RGS4 inh – human RGS4 inhibition. P49798. HEK293 M3R/RGS4 inducible, Fluo-4 calcium flux; hits give high values; triggered by carbachol at its EC20. B-score at 10 µM. 0.45% of 310,000 active. AID 463165;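 active = B-score, a plate-corrected calcium signal, over three deviations above library mean, with baseline fluorescence within five deviations of library mean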;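 note: RGS4 expression induced by doxycycline in cells with stable M3 receptor; B-score is computed from the integrated fluorescence ratio over baseline after carbachol; higher B-score means a larger calcium signal and so more RGS4 inhibition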
Target sequence (P49798 whole entry, looked up): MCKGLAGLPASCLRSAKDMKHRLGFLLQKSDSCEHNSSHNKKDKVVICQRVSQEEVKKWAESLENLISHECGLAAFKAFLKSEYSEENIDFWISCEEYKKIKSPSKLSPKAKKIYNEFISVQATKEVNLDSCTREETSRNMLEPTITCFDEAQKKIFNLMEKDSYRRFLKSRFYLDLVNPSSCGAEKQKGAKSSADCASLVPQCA
MrgX1 agonist – activates human MrgX1 receptor signaling; MrgX1-HEK293 cells, Fluo-4 calcium fluorescence, agonist mode; hits give high values; AID 588627; Q96LB2; B-score at 10 µM; 0.44% of 310,000 active;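 active = calcium response B-score plate-corrected fluorescence ratio at least 3 library SD, with starting fluorescence B-score inside 5 SD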
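Material: MrgX1-expressing HEK293 cells / Dosing: compound as first of three additions / Incubation: overnight seeding, then 1 h dark dye loading / Signal: Fluo-4 NW calcium fluorescence / Evaluation: B-scored fluorescence response ratio / Benchmarks: positive and negative control wells on each plate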
RGS4 act – RGS4 potentiation or activation. HEK293 M3R/inducible RGS4, carbachol calcium flux Fluo4; hits give low values. 0.92% of 310,000 active. B-score at 10 µM;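 active = B-score of the integrated calcium signal more than 4 SD below the library mean, with starting fluorescence not abnormally high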;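 note: negative B-score means reduced calcium response which marks RGS4 activation or potentiation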
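Assay system: HEK293 FlpIn-TREx cells, stable M3R, doxycycline-inducible RGS4 / Probe or stimulus: carbachol, ECmax concentration / Times: overnight RGS4 induction, 30 min dye load 37 °C, 20 min compound RT / Signal: kinetic calcium fluorescence imaging with Fluo4-AM dye, 2 µM / Measure: Agonist-evoked peak-minus-minimum fluorescence over baseline, integrated ratio, B score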
MrgX1 antag – blocks BAM8-22 activation of human MrgX1 receptor; Q96LB2; MRGX1-HEK293 calcium flux, Fluo-4, BAM8-22 antagonism; hits give low values; B-score at 10 µM; 1.3% of 310,000 active;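 active = calcium-response B-score plate-corrected more than 3 library SD below zero, starting fluorescence within 5 deviations, no agonist response on first addition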;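 note: peak minus trough fluorescence over baseline after final BAM8-22 challenge near maximal dose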
MrgX1 ag confirm – reconfirmed activator of human MrgX1 receptor signaling | shares compounds with MrgX1 agonist | MrgX1-HEK293, Fluo-4 calcium fluorescence, FDSS | activation, % at 10 µM | 78% of 600 active | AID 602412;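 active = calcium signal rise, corrected for plate position, at least 3 library SD high, with starting brightness within 5 such deviations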
HEK293 Ca flux – MrgX1 antagonist counter-screen hit in parental HEK293 cells. shares compounds with MrgX1 antag. fluorescence ratio F(max-min)/F0 at 10 µM. 2% of 4,000 active. AID 624111. Fluo-4 calcium fluorescence, FDSS;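 active = duplicate-averaged calcium fluorescence ratio at least three times the standard deviation of buffer wells, a nonspecific response in parental cells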
HEK293 Ca counter – counter-screen for MrgX1 allosteric activators: effect in parental HEK293 cells. parental HEK293 calcium flux, Fluo-4 fluorescence ratio; hits give high values. shares compounds with MrgX1 antag. fluorescence ratio F(max-min)/F0 at 10 µM. 0.4% of 4,000 active;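 active = calcium fluorescence ratio, averaged over duplicates, at least 3 SD of the buffer-well ratio, meaning a nonspecific response in receptor-free cells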;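 note: untransfected parental HEK293 lacking MrgX1 used as counterscreen for MrgX1 allosteric activators; fluorescence change taken during the second addition on a kinetic imager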
HEK293 Ca cntr2 – counter-screen for MrgX1 activators: effect in parental HEK293 cells; Fluo-4 calcium fluorescence (FDSS); hits give high values; 8.7% of 4,000 active; fluorescence ratio F(max-min)/F0 at 10 µM; shares compounds with MrgX1 antag;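 active = calcium fluorescence ratio at least three times the spread of buffer wells, meaning a non-specific response in parental cells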
Each line names hits and unclear results; the compound was inactive in the other large screens (follow-up assays come after a bar, where shown).

O=C(Cc1cccs1)N1CCCC(c2nc3c(nnn3Cc3ccc(F)cc3)c(=O)[nH]2)C1 (stereo not drawn)	none
Nc1ccccc1Sc1ccc(C(=O)c2ccccc2C(=O)O)cc1[N+](=O)[O-]	none
COCCNC(=O)c1ccc2c(c1)ncn2-c1cccc(C)c1	none
CCOC(=O)c1[nH]c2ccc(F)cc2c1N=C(C)N(CC)CC	MrgX1 agonist 50.1 | MrgX1 ag confirm 115.8% | HEK293 Ca flux inactive | HEK293 Ca counter inactive | HEK293 Ca cntr2 inactive
CC(C)(C)NS(=O)(=O)c1ccc(/C=C/C(=O)O)cc1	none
O=C(NCc1ccccc1)C(c1c(F)cccc1Cl)N(C(=O)c1csnn1)C1CC1 (stereo not drawn)	none
CCOC(=O)c1sc2nc(C)nc(NCc3ccc(F)cc3)c2c1C	none
Cc1ccc2c(c1)cc(CN(Cc1cccnc1)C(=O)c1ccccc1)c1nnnn12	none
COc1ccc(C(=O)NNC(=S)NC(=O)c2cccs2)cc1	MrgX1 agonist 122 | MrgX1 ag confirm 339% | HEK293 Ca flux inactive | HEK293 Ca counter inactive | HEK293 Ca cntr2 94
CCn1c(C)cs/c1=N\S(=O)(=O)c1ccccc1	none
N[C@@H](Cc1c[nH]c2ccc(O)cc12)C(=O)O	MrgX1 agonist 32 (no result: RGS4 inh, RGS4 act) | MrgX1 ag confirm inactive | HEK293 Ca flux inactive | HEK293 Ca counter inactive | HEK293 Ca cntr2 inactive
CN(C)C=Nc1c(Br)cc(Br)c2nonc12	MrgX1 agonist 40 | MrgX1 ag confirm 162% | HEK293 Ca flux inactive | HEK293 Ca counter inactive | HEK293 Ca cntr2 inactive
CCc1nc2ccccc2n1Cc1ccc(OC)c(OC)c1	MrgX1 agonist 41 | MrgX1 ag confirm inactive | HEK293 Ca flux inactive | HEK293 Ca counter inactive | HEK293 Ca cntr2 inactive
Nc1nnc(SCC(=O)NN2C(=O)NC3(CCCCC3)C2=O)s1	none
CNC(=O)COC(=O)c1ccc2c(c1)NC(=O)C1CCCN21 (stereo not drawn)	none
Cc1nc(N2CCOCC2)nc(Oc2ccccc2)c1[N+](=O)[O-]	none
Cc1cc(C)c(NC(=O)COC(=O)C2=COCCO2)c(Cl)c1	none
N=C1/C(=C\c2ccc(SCc3ccco3)o2)C(=O)N=C2SC=NN12	MrgX1 agonist 90 | MrgX1 ag confirm 267% | HEK293 Ca flux inactive | HEK293 Ca counter inactive | HEK293 Ca cntr2 47
CC(C)(CC(=O)N1CCN(c2ccc(Cl)cc2)CC1)CC1=NS(=O)(=O)c2ccccc2N1	none
O=C(C1Cc2ccccc2CN1S(=O)(=O)c1ccc(F)cc1)N1CCCCC1 (stereo not drawn)	MrgX1 agonist 33.4 | MrgX1 ag confirm 242.8% | HEK293 Ca flux inactive | HEK293 Ca counter inactive | HEK293 Ca cntr2 73.5
O=C(O)c1ccc2c(=O)n3c(nc2c1)/C(=C/c1cccc(O)c1)CC3	none
CCOC(=O)C1=C(c2ccccc2)NC(=O)NC1c1cc(Cl)c(O)c(OC)c1 (stereo not drawn)	none
O=C(Nc1nnc(-c2cccs2)o1)c1cccc(C(F)(F)F)c1	MrgX1 agonist 74.8 | MrgX1 ag confirm 498.2% | HEK293 Ca flux inactive | HEK293 Ca counter inactive | HEK293 Ca cntr2 96.3
Cc1ccc(-n2c(CCC(=O)O)ccc2-c2cccs2)cc1C	MrgX1 agonist 29 | MrgX1 ag confirm 216% | HEK293 Ca flux inactive | HEK293 Ca counter inactive | HEK293 Ca cntr2 inactive
CN(Cc1cccs1)C(=O)CCCc1c[nH]c2ccccc12	MrgX1 agonist 27 | MrgX1 ag confirm 161% | HEK293 Ca flux inactive | HEK293 Ca counter inactive | HEK293 Ca cntr2 inactive
CCC(CC)c1nc(C#N)c(NCc2ccccc2)o1	MrgX1 agonist 26.9 | MrgX1 ag confirm 229.5% | HEK293 Ca flux inactive | HEK293 Ca counter inactive | HEK293 Ca cntr2 49.5
CCc1nc2c(c(=O)c3ccccc3n2C)c(=O)n1C1CCCCCC1	MrgX1 agonist 117 | MrgX1 ag confirm 481% | HEK293 Ca flux inactive | HEK293 Ca counter inactive | HEK293 Ca cntr2 97
CC(C)(C)c1cc(C(c2cccnc2)N2CCN(CCO)CC2)cc(C(C)(C)C)c1O (stereo not drawn)	MrgX1 agonist 31.5 | MrgX1 ag confirm 262.6% | HEK293 Ca flux inactive | HEK293 Ca counter inactive | HEK293 Ca cntr2 52.5
CC1=Nc2ccc(C)c3nc(C)cc(c23)N1c1ccc(C)cc1	MrgX1 agonist 38 | MrgX1 ag confirm 191% | HEK293 Ca flux inactive | HEK293 Ca counter inactive | HEK293 Ca cntr2 inactive
CC(C)Nc1nc2nonc2nc1Nc1ccccc1	MrgX1 agonist 29 | MrgX1 ag confirm 175% | HEK293 Ca flux inactive | HEK293 Ca counter inactive | HEK293 Ca cntr2 inactive
Cc1onc(-c2ccccc2)c1C(=O)NC(=S)NNC(=O)c1ccncc1	none
O=C1COc2ccc(C(=O)CSc3nnc(Cc4cccs4)n3-c3ccccc3)cc2N1	MrgX1 agonist 26.6 | MrgX1 ag confirm 174.8% | HEK293 Ca flux inactive | HEK293 Ca counter inactive | HEK293 Ca cntr2 inactive
CCOc1cc(/C=C/C(=O)c2ccc(OC)c(CN3CCOCC3)c2)cc(Br)c1O	MrgX1 agonist 143 | MrgX1 ag confirm 675.0% | HEK293 Ca flux inactive | HEK293 Ca counter inactive | HEK293 Ca cntr2 131
CCOCCn1c(SC(C)C(C)=O)nc2c1c(=O)[nH]c(=O)n2C (stereo not drawn)	MrgX1 agonist 53.3 | MrgX1 ag confirm inactive | HEK293 Ca flux inactive | HEK293 Ca counter inactive | HEK293 Ca cntr2 inactive
Cn1c2ccccc2c(=O)c2c(=O)n(C3CCCCC3)c(-c3cccs3)nc21	MrgX1 agonist 110 | MrgX1 ag confirm 596% | HEK293 Ca flux inactive | HEK293 Ca counter inactive | HEK293 Ca cntr2 98
CCc1ccc(NC(=O)CCCNC(=O)Cn2cnc3sc(C)c(C)c3c2=O)cc1	none
Cc1ccc(Cn2c(N)nc3ccccc32)cc1	MrgX1 agonist 30 | MrgX1 ag confirm 78% | HEK293 Ca flux inactive | HEK293 Ca counter inactive | HEK293 Ca cntr2 inactive
CC(C)(C)C1CCC(C(=O)OCC(=O)c2ccc[nH]2)CC1 (stereo not drawn)	none
CNC(=O)c1ccc(C)c(NC(=O)C2=C(C)OCCS2)c1	none
Cc1c(C(O)CN2CCN(Cc3ccc4c(c3)OCO4)CC2)c2ccccc2n1C (stereo not drawn)	MrgX1 agonist 33 | MrgX1 ag confirm inactive | HEK293 Ca flux inactive | HEK293 Ca counter inactive | HEK293 Ca cntr2 inactive
CC(C)C(=O)Nc1cccc(C(=O)NCc2ccc3c(c2)OCO3)c1	none
